Screening data as filed in PubChem BioAssay.
NR3A LBD binder: binders of NR3A ligand-binding domain, primary screen, biophysical, differential scanning fluorimetry, uHTS; Glutamate receptor ionotropic, NMDA 3A (GRIN3A) ligand-binding domain; NR3A LBD differential scanning fluorimetry, Tm shift; 0% = protein alone, 100% = glycine-bound protein; Tm shift relative to glycine control, % at 25 µM; 2.5% of 340,000 active; AID 1259313, 2017;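 active means melting temperature shift of at least 10% of the positive control shift, at one fixed dose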
MPTP block: mitochondrial permeability transition pore inhibitors, primary screen, biochemical, isolated mouse mitochondria, absorbance | Ca2+ swelling absorbance, 30 min | inhibition, % at 10 µM | 1.4% of 360,000 active | AID 602449, 2012;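 active means inhibition of 50% or more, scaled per plate between neutral and stimulator controls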;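 further: 0% = DMSO wells given calcium and 100% = 1 mM EGTA wells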
ADAM10 inh: human ADAM10 inhibitors, primary screen, biochemical, QFRET, HTS; inhibition, % at 7 µM; recombinant ADAM10, EDANS/DABCYL FRET peptide cleavage, 3 h; Disintegrin and metalloproteinase domain-containing protein 10 (Homo sapiens), O14672; 0.62% of 370,000 active;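 active means inhibition above a per-campaign cutoff equal to the mean of compounds falling between control-based bounds plus 3 SD, cut at about 20% in these data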;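 further: 0% = DMSO wells while the 100% control is not disclosed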
SKN-1 inh: suppressors of acrylamide-induced Pgst-4::GFP reporter in worms, primary screen, SKN-1 inhibitor project, whole organism, uHTS, GFP/RFP fluorescence ratio, strain VP596. C. elegans VP596 Pgst-4::GFP/RFP ratio, 24 h. AID 624304, 2012. inhibition, % at 21.8 µM. 0.49% of 360,000 active;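 active means interference check ratio from 0.5 to 1.5 plus GFP to RFP signal ratio inhibition reaching or exceeding a fixed threshold, cut at about 30% in these data, passing the limit was not always enough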
MT1-MMP act inh: blockers of MT1-MMP proenzyme processing, primary screen, HT1080 RFP-PRO-GFP cells, GFP/RFP fluorescence; GFP/RFP ratio fluorescence, overnight; percent of plate control window, DMSO zero; GFP/RFP ratio change, % at 20 µM; 0.061% of 360,000 active; AID 651647, 2012;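 active means GFP/RFP ratio change of at least 30% with cell ATP level not reduced by more than half and red fluorescence within 50% of control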
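Assay system: HT1080 RFP-PRO-GFP cells. Benchmarks: DMSO vehicle wells and RFP-L50D-GFP reporter cell wells. Times: overnight cell settling, then overnight compound exposure, 37 °C, 5% CO2. Compound: 20 µM single dose, 1% DMSO. Read-out basis: GFP/RFP fluorescence ratio.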
ADAM17 inh: ADAM17 inhibitors, primary screen, biochemical, QFRET; inhibition, % at 6.95 µM; 0.83% of 370,000 active; recombinant ADAM17, EDANS/DABCYL FRET peptide cleavage; AID 720648, 2013;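 active means inhibition above the mean of compounds lying between control limits plus 3 SD, set per campaign, cut at about 8.5% in these data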;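 further: 0% = DMSO-only wells as the low control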
Target sequence (P78536 215-824 limits assumed): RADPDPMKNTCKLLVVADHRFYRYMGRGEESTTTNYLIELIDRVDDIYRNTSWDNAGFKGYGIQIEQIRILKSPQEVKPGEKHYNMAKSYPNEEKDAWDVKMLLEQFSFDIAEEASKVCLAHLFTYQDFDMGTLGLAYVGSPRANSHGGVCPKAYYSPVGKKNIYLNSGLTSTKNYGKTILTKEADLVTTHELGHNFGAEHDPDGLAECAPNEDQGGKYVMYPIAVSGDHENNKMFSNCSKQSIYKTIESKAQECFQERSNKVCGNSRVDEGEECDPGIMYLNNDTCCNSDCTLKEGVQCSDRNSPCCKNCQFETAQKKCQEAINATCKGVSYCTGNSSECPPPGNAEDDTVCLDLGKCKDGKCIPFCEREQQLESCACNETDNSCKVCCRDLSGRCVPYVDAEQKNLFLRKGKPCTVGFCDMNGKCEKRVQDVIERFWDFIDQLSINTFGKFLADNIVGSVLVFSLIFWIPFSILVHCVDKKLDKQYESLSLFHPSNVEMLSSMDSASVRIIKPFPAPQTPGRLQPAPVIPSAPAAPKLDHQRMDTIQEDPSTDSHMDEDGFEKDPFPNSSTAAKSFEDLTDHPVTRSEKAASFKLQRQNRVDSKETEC
Rh123 counter: fluorescence retest of MPTP screen hits in isolated mitochondria, single concentration | 78% of 5,000 active | shares compounds with MPTP block | AID 624504, 2012 | inhibition, % at 10 µM | membrane potential, Rhodamine 123 fluorescence; in the data active means inhibition above about 22%;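 further: 0% = DMSO vehicle and 100% = positive control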
MPTP abs DR: mitochondrial permeability transition pore inhibitors, dose response, biochemical, absorbance, uHTS hits. shares compounds with MPTP block. isolated mitochondria swelling. IC50, µM. 58% of 780 active. AID 651561, 2012; in the data active means IC50 below about 20 µM
MPTP counter DR: fluorescent counter-screen in isolated mitochondria, dose response, counter-screen for MPTP inhibitor project, biochemical, fluorescence, uHTS hits; shares compounds with MPTP block; isolated mitochondria counterscreen, fluorescence read-out; IC50, µM; 49% of 780 active; in the data active means IC50 below about 80 µM
* marks the source's active call; other numbers are inactive results; i = inactive; . = not tested or not shown. The list is not random: actives were taken first. Their share in the collection is about 4.7%.

SMILES	NR3A LBD binder	MPTP block	ADAM10 inh	SKN-1 inh	MT1-MMP act inh	ADAM17 inh	Rh123 counter	others
O=C(Cn1nc(C(F)(F)F)c2c1CCCC2)NCCN1CCOCC1	-1	1	-2	-11	-4	1	.
O=C1Nc2ccccc2N=C(c2ccccc2)c2ccccc21	-2	3	3	13	4	-1	.
CCC(C)[C@H](NC(=O)N1CCn2c1nc1ccccc12)C(=O)NCC1CCCO1 (some centres not stated)	-3	3	-7	21	-2	-6	.
CCCc1cc(C(=O)Cc2ccccn2)c(O)cc1O	4	0	-33	20	2	-11	.
COc1cc(C=C(C(C)=O)C(C)=O)ccc1O	0	1	0	5	-9	-3	.
CCOc1ccc(NC(=S)/C(=C(\[O-])c2ccc(C)c([N+](=O)[O-])c2)[n+]2ccccc2)cc1	-3	0	.	2	-4	.	.
CC1(C)CC(=O)C2=C(C1)c1c(ccc3ccccc13)NC2c1cc([N+](=O)[O-])cc([N+](=O)[O-])c1O (configuration not stated)	5	73*	9	3	-1	3	57*
O=S(=O)(c1ccc2c(c1)C(O)c1ccccc1CC2)C(F)(F)F (configuration not stated)	-19	90*	9	9	11	0	92*
CCOc1cc2[nH]c(=O)n(Cc3ccc(C(=O)NCCCN4CCC(C)CC4)cc3)c(=O)c2cc1OCC	0	-1	-33	17	0	-12	.
O=[N+]([O-])c1ccc(N2CCN(C(=S)Nc3cccc(F)c3)CC2)cc1	-1	55*	19	5	-1	-1	58*
COc1cc2sc(NC(=O)c3ccco3)nc2cc1Cl	5	1	15	-16	6	6	.
COc1ccc(N)cc1-n1cnnn1	-1	2	-13	8	1	-1	.
Cc1ccc(SCC(=O)Nc2cc([N+](=O)[O-])ccc2O)cc1	1	102*	5	-5	8	2	99*
O=C(CSc1ncnc2c1oc1ccccc12)N1CCCc2ccccc21	2	79*	3	3	2	-4	72*
CCOc1ccc(NC(=S)Nc2ccc3nsnc3c2)cc1	22*	86*	0	1	0	7	77*
CC(=O)Nc1ccc(N2CCOCC2)c(S(=O)(=O)Nc2ccccc2Cl)c1	.	1	2	15	-1	0	.
CCOC(=O)N1CCC(N(CCOC)C(=O)Nc2ccc(Cl)cc2)CC1	-2	64*	6	23	3	-1	77*
Cc1ccc(S(=O)(=O)NCc2ccncc2)c(C)c1C	-1	95*	2	1	-3	-1	91*
O=c1cc(C(F)(F)F)nc(SCc2cccc3ccccc23)[nH]1	5	78*	11	10	0	7	85*
COc1ccc(Cl)cc1NC(=O)c1ccco1	0	80*	11	23	3	1	1	MPTP abs DR=i;MPTP counter DR=>80
CC(=O)Nc1ccc(C(=O)OCC(=O)Nc2ccc(S(=O)(=O)N3CCOCC3)cc2)cc1	0	-2	-4	17	-3	-1	.
COc1ccccc1N(Cc1ccccc1)S(=O)(=O)c1cccc(C(=O)NC2CC(C)(C)NC(C)(C)C2)c1	0	84*	1	6	3	1	-18	MPTP abs DR=7.6*;MPTP counter DR=>80
COc1ccc(CNC(=O)/C=C/c2cc([N+](=O)[O-])ccc2OC(F)F)cc1	-1	-1	-1	-23	0	-3	.
COCCNc1nc(NCC2CCCCC2)c2sc(-c3ccccc3)cc2n1	.	70*	-19	17	-13	-4	93*
COc1ccc(NC(=S)Nc2ccc3nsnc3c2)cc1	24*	60*	-11	-6	-10	-1	78*
SMILES	NR3A LBD binder	MPTP block	ADAM10 inh	SKN-1 inh	MT1-MMP act inh	ADAM17 inh	Rh123 counter	others
COCC1CCN(C(=O)c2cc(COc3ccc4ncccc4c3)on2)CC1	1	74*	-6	5	-10	-2	81*
CCC(CC)C(=O)Nc1ccc(Sc2ccc([N+](=O)[O-])cc2)cc1	-3	95*	12	13	1	2	77*
CN(CCOc1ccc(Cl)cc1)C(=O)c1cccc(S(=O)(=O)N2CCN(c3ccc(F)cc3)CC2)c1	-2	58*	.	-7	1	.	90*
COC(=O)c1c(NC(=O)c2ccc(OC(C)C)cc2)sc2c1CC(C)(C)NC2(C)C	3	87*	-51	-4	.	-12	2	MPTP abs DR=>100;MPTP counter DR=56*
Oc1c(Cl)cc(Cl)cc1CNc1ccc(Br)cn1	8	72*	11	-11	5	3	83*
CC[C@@H](C)[C@H](NC(=O)OC(C)(C)C)c1nnc(S(=O)(=O)Cc2cc(C)ccc2C)o1	2	27	7	0	4	-2	.
O=C(C1=C(O)C(=O)N(c2nc3ccc(Cl)cc3s2)C1c1ccco1)c1ccco1 (configuration not stated)	0	5	-8	25	0	6	.
